Data set [1] in a line: Toxicity in mouse. It is filed as organism-based. The settings on record: in vivo. The method in brief:
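Toxicity in mice from the NINCDS screens, expressed as TD50: dose toxic in 50% of screens, in mg/kg.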

For data set [2], the species on record is Mus musculus. Nature of the data set: Anticonvulsant activity in mouse assessed as protection against maximal electroshock-induced seizures. It is filed as functional. (In general: The maximal electroshock test induces tonic seizures with an electrical stimulus.)
In data set [3] the test system is Mus musculus. Nature of the data set: Anticonvulsant activity in mouse assessed as protection against subcutaneous pentylenetetrazole-induced seizures. It is filed as functional. The note with it: sc. The method in brief:
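Mice screened in the NINCDS program for subcutaneous metrazole (pentylenetetrazole) seizure threshold (scMet) protection; ED50 taken as dose effective in 50% of test animals, in mg/kg.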

Active and inactive are the calls of the source.

On to `CC(=O)N1C(=O)N(C(C)(C)C)C(=O)C1(C)C`, for which the TD50 (in general, the dose at which the toxic effect under study appears in half of the subjects) in data set [1] was at most 30 mg/kg. Regarding `CCN(CC)CCN1C(=O)N(CCN(CC)CC)C(c2ccccc2)(c2ccccc2)C1=O`, the outcome in the data set filed under Mus musculus [2] was inactive.

For the compound `CC1(C)OC(=O)N(C(C)(C)C)C1=O`, the outcome in the data set listed under Mus musculus [2] was inactive. Same read-out and setting: the value for `CCN(CC)CCN1C(=O)NC(C)(C)C1=O` was “inactive”. Turning to `CC1(C)NC(=O)N(C(C)(C)C)C1=O`, the TD50 in data set [1] is 343 mg/kg. In addition, the ED50 – broadly, the dose at which the effect has come halfway, by size or by number of responders – in the data set on Mus musculus [3] came to 130 mg/kg. For the compound `CCN(CC)CCN1C(=O)NC(c2ccccc2)(c2ccccc2)C1=O`, the ED50 in the data set filed under Mus musculus [2] was found to be 80 mg/kg. `CN1C(=O)N(C(C)(C)C)C(=O)C1(C)C`: the outcome in the data set filed under Mus musculus [2] was inactive. The same measure, in the same setting: then `CC1(C)NC(=O)N(C23CC4CC(CC(C4)C2)C3)C1=O`, with “inactive”; and `Cc1ccc(S(=O)(=O)N2C(=O)NC(C)(C)C2=O)cc1`, with “inactive”.

The values are drawn from ChEMBL document CHEMBL3227954, “Synthesis of imidazolidinediones and oxazolidinediones from cyclization of propargylureas and propargyl carbamates” (J Med Chem, 1979).
